This note sets out measurements from ChEMBL document CHEMBL3046018, “Design, syntheses and 3D-QSAR studies of novel N-phenyl pyrrolidin-2-ones and N-phenyl-1H-pyrrol-2-ones as protoporphyrinogen oxidase inhibitors” (Bioorg Med Chem, 2010).

Structures are written as SMILES.

One test has as its system Setaria viridis. Put plainly: Herbicidal activity against Setaria viridis assessed as growth inhibition at 150 g ai/ha using post-emergence protocol under greenhouse conditions measured 15 days after compound treatment. Type of test: functional. The note with it: 360 h, read-out: GI. Summed up:
(§1)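 Grass weeds were grown in pots in the greenhouse and sprayed post-emergence at the 1-leaf stage. The spray was formulation concentrate diluted in water. Soil was clay, pH 6.5, 1.6% organic matter, 37.3% clay particles, CEC 12.1 mol/kg. The g.ai/ha rate was active ingredient over pot surface area. Controls were untreated and DMF-treated seedlings.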

Another test has as its system Echinochloa crus-galli. The test can be described thus: Herbicidal activity against Echinochloa crus-galli (barnyard grass) assessed as growth inhibition at 150 g ai/ha using post-emergence protocol under greenhouse conditions measured 15 days after compound treatment. Type of test: functional. The note with it: 360 h, read-out: GI. Summed up:
as §1

Test [1] has as its target T1, Protoporphyrinogen oxidase (Homo sapiens, UniProt P50336).
T1 sequence (P50336 whole entry): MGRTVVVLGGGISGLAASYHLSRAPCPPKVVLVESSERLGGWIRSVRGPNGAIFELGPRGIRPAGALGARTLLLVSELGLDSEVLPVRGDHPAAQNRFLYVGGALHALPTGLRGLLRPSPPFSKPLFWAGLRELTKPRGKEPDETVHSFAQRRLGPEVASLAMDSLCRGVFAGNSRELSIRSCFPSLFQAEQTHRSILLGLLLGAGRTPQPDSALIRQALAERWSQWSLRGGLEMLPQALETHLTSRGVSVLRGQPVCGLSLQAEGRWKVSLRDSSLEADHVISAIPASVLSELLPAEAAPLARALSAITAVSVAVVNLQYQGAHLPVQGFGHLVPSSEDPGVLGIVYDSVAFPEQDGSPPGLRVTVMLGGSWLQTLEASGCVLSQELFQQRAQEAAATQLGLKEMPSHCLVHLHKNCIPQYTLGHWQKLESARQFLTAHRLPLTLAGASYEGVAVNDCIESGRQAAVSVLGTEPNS
Put plainly: Inhibition of Homo sapiens (human) protoporphyrinogen oxidase.

The next test relates to Digitaria sanguinalis. The test can be described thus: Herbicidal activity against Digitaria sanguinalis (hairy crabgrass) assessed as growth inhibition at 150 g ai/ha using post-emergence protocol under greenhouse conditions measured 15 days after compound treatment. Type of test: functional. Conditions: 360 h, read-out: GI. The method, boiled down:
as §1

Another test has as its system Eclipta prostrata. The test can be described thus: Herbicidal activity against Eclipta prostrata assessed as growth inhibition at 150 g ai/ha using post-emergence protocol under greenhouse conditions measured 15 days after compound treatment. It counts as functional. The note with it: 360 h, read-out: GI. The method, boiled down: (§2)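 Post-emergence greenhouse spray on pot-grown broadleaf weeds at the 2-leaf stage. Formulation concentrates were diluted with water. Soil was clay, pH 6.5, 1.6% organic matter, 37.3% clay particles, CEC 12.1 mol/kg. The rate was total active ingredient divided by pot surface area. Untreated seedlings and DMF-treated seedlings served as controls.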

In another test the test system is Brassica juncea. Put plainly: Herbicidal activity against Brassica juncea assessed as growth inhibition at 150 g ai/ha using post-emergence protocol under greenhouse conditions measured 15 days after compound treatment. It counts as functional. Conditions: 360 h, read-out: GI. The method, boiled down: as §2
Another test relates to Amaranthus retroflexus. Put plainly: Herbicidal activity against Amaranthus retroflexus assessed as growth inhibition at 150 g ai/ha using post-emergence protocol under greenhouse conditions measured 15 days after compound treatment. Conditions: 360 h, read-out: GI. It counts as functional. The method, boiled down:
as §2

In a further test the test system is Chenopodium album. Put plainly: Herbicidal activity against Chenopodium album assessed as growth inhibition at 150 g ai/ha using post-emergence protocol under greenhouse conditions measured 15 days after compound treatment. It counts as functional. Conditions: 360 h, read-out: GI. The method, boiled down:
as §2

With `COc1cc(N2C(=O)C3CCCCC3C2=O)c(F)cc1Cl` (configuration not stated), the inhibition of growth at 150 g/ha in the test on Setaria viridis was determined as 50%; with Echinochloa crus-galli, 50%; in the test with Digitaria sanguinalis it was 50%; with Eclipta prostrata it was 50%; in the test with Brassica juncea it was 50%; in the test on Amaranthus retroflexus, 100%. For the same molecule, the inhibition of growth at 150 g/ha in the test with Chenopodium album was less than 50%. For the same molecule, the Ki in test [1] (read-out: Ki) was found to be 8.22 µM.

As to `CCOC(=O)COc1cc(N2C(=O)C3CCCCC3C2=O)c(F)cc1Cl` (configuration not stated), the inhibition of growth at 150 g/ha in the test on Setaria viridis, with Echinochloa crus-galli, in the test with Digitaria sanguinalis, with Eclipta prostrata, in the test with Brassica juncea and in the test with Amaranthus retroflexus was less than 50% each time. In addition, in the test on Chenopodium album, the inhibition of growth at 150 g/ha is less than 50%. Besides, the Ki in test [1] (read-out: Ki) was found to be 15.2 µM.

In the case of `CCOC(=O)C(C)Oc1cc(N2C(=O)C3CCCCC3C2=O)c(F)cc1Cl` (configuration not stated), the inhibition of growth at 150 g/ha with Setaria viridis is less than 50%; with Echinochloa crus-galli, less than 50%; in the test with Digitaria sanguinalis it was less than 50%; in the test on Eclipta prostrata it was greater than 80%; in the test with Brassica juncea it was 50%; in the test on Amaranthus retroflexus, 100%. For the same molecule, the inhibition of growth at 150 g/ha with Chenopodium album worked out at 50%. Also, the Ki in test [1] (read-out: Ki) worked out at 3.3 µM.

With `O=C1C2CCCCC2C(O)N1c1cc(OC2CCCC2)c(Cl)cc1F` (configuration not stated), the inhibition of growth at 150 g/ha with Setaria viridis, in the test with Echinochloa crus-galli, in the test with Digitaria sanguinalis, in the test on Eclipta prostrata, in the test on Brassica juncea and with Amaranthus retroflexus was less than 50% in each case. Further, the inhibition of growth at 150 g/ha in the test with Chenopodium album is less than 50%. The Ki in test [1] (read-out: Ki) worked out at 24.6 µM.

`CC(C)Oc1cc(N2C(=O)C3CCCCC3C2O)c(F)cc1Cl` (configuration not stated): the inhibition of growth at 150 g/ha with Setaria viridis, in the test with Echinochloa crus-galli, in the test with Digitaria sanguinalis, in the test with Eclipta prostrata, with Brassica juncea and with Amaranthus retroflexus was less than 50% throughout. For the same molecule, in the test with Chenopodium album, the inhibition of growth at 150 g/ha is less than 50%. Moreover, in test [1] (read-out: Ki), the Ki turned out to be 47.4 µM.

With `COc1cc(N2C(=O)C3CCCCC3C2O)c(F)cc1Cl` (configuration not stated), the inhibition of growth at 150 g/ha with Setaria viridis, in the test on Echinochloa crus-galli, with Digitaria sanguinalis, in the test with Eclipta prostrata, in the test on Brassica juncea and with Amaranthus retroflexus was less than 50% each time. For the same molecule, the inhibition of growth at 150 g/ha in the test with Chenopodium album was less than 50%. In addition, the Ki in test [1] (read-out: Ki) amounted to 131 µM.

Regarding `CCOC(=O)COc1cc(N2C(=O)C3CCCCC3C2O)c(F)cc1Cl` (configuration not stated), the inhibition of growth at 150 g/ha with Setaria viridis, in the test with Echinochloa crus-galli, in the test with Digitaria sanguinalis, in the test on Eclipta prostrata, in the test on Brassica juncea and with Amaranthus retroflexus was less than 50% each time. Besides, in the test with Chenopodium album, the inhibition of growth at 150 g/ha was less than 50%. For the same molecule, the Ki in test [1] (read-out: Ki) came out at 124 µM.

Take `CCOC(=O)C(C)Oc1cc(N2C(=O)C3CCCCC3C2O)c(F)cc1Cl` (configuration not stated): the inhibition of growth at 150 g/ha in the test on Setaria viridis, in the test with Echinochloa crus-galli, in the test with Digitaria sanguinalis, in the test on Eclipta prostrata, in the test on Brassica juncea and with Amaranthus retroflexus was less than 50% each time. Further, the inhibition of growth at 150 g/ha in the test on Chenopodium album was less than 50%. Also, the Ki in test [1] (read-out: Ki) came out at 48.1 µM.

On to `C#CCOc1cc(N2C(=O)C3CCCCC3C2O)c(F)cc1Cl` (configuration not stated), for which the inhibition of growth at 150 g/ha in the test on Setaria viridis, in the test on Echinochloa crus-galli, in the test on Digitaria sanguinalis, with Eclipta prostrata, in the test with Brassica juncea and with Amaranthus retroflexus was less than 50% throughout. The inhibition of growth at 150 g/ha in the test with Chenopodium album was less than 50%. For the same molecule, the Ki in test [1] (read-out: Ki) is 63.6 µM.

In the case of `C=CCOc1cc(N2C(=O)C3CCCCC3C2O)c(F)cc1Cl` (configuration not stated), the inhibition of growth at 150 g/ha with Setaria viridis, in the test with Echinochloa crus-galli, in the test on Digitaria sanguinalis, in the test with Eclipta prostrata, with Brassica juncea and in the test on Amaranthus retroflexus was less than 50% in each case. Further, the inhibition of growth at 150 g/ha with Chenopodium album was less than 50%. For the same molecule, the values for the Ki in test [1] (read-out: Ki) and in test [1] (read-out: pKi (converted)) were 44.8 µM and 45.7 µM, respectively.

On to `CC(C)Oc1cc(N2CC3=C(CCCC3)C2=O)c(F)cc1Cl`, for which the inhibition of growth at 150 g/ha in the test with Setaria viridis is 50%; in the test on Echinochloa crus-galli, less than 50%; in the test with Digitaria sanguinalis, less than 50%; in the test on Eclipta prostrata it was greater than 80%; in the test on Brassica juncea, greater than 80%; in the test with Amaranthus retroflexus it was 100%. In addition, the inhibition of growth at 150 g/ha with Chenopodium album is greater than 80%. For the same molecule, the Ki in test [1] (read-out: Ki) came out at 0.69 µM.

In the case of `Nc1cc(N2CC3=C(CCCC3)C2=O)ccc1Cl`, the inhibition of growth at 150 g/ha in the test with Setaria viridis, in the test with Echinochloa crus-galli, in the test on Digitaria sanguinalis, in the test on Eclipta prostrata, in the test on Brassica juncea and in the test on Amaranthus retroflexus was less than 50% each time. For the same molecule, the inhibition of growth at 150 g/ha in the test with Chenopodium album was less than 50%. The Ki in test [1] (read-out: Ki) is 27.6 µM.
